In ChEMBL document CHEMBL2086383, “Antitumor agents. 293. Nontoxic dimethyl-4,4'-dimethoxy-5,6,5',6'-dimethylenedioxybiphenyl-2,2'-dicarboxylate (DDB) analogues chemosensitize multidrug-resistant cancer cells to clinical anticancer drugs” (J Med Chem, 2012):
pEC50, pIC50: −log10 of the molar value. Active and inactive are the calls of the source. The rule behind the calls is not given here.

Legend:
Format in all cases: cell-based
[1] = system: KBVIN; assay: Inhibition of P-gp-mediated multidrug-resistance in human KBVIN cells assessed as doxorubicin-induced cytotoxicity at 10 uM after 72 hrs by SRB assay
Outline: (§1)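 KBvin cells were exposed to graded concentrations of anticancer drug (doxorubicin, paclitaxel or vincristine), alone or with 10 μM test compound, for 72 h. Growth was read by SRB assay. IC50 was found by log-linear interpolation. Reversal fold = IC50 (drug alone) / IC50 (drug + compound). Verapamil was the positive control. Each experiment was run at least three times.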

[2] = system: KBVIN; assay: Inhibition of P-gp-mediated multidrug-resistance in human KBVIN cells assessed as fold decrease in paclitaxel IC50 for cytotoxic activity at 10 uM after 72 hrs by SRB assay relative to control; outline: as §1
[3] = system: KB; assay: Antiproliferative activity against human KB cells after 72 hrs by SRB assay; conditions: for pIC50: Homo sapiens, KB
Outline: (§2)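 SRB assay. Cells at 3–5 × 10^3/well were exposed to a range of sample concentrations for 72 h. They were fixed in 50% TCA for 30 min, stained with 0.04% SRB for 30 min, and the dye was dissolved in 10 mM Tris base. Absorbance read at 515 nm. Medium was RPMI 1640 with 10% FBS at 37 °C, 5% CO2. KBvin cells were kept in 100 nM vincristine.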

[4] = system: KBVIN; assay: (§3) Inhibition of P-gp-mediated multidrug-resistance in human KBVIN cells assessed as paclitaxel-induced cytotoxicity after 72 hrs by SRB assay
Outline: (§4)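 KBvin cells were cultured with 100 nM paclitaxel plus a range of compound concentrations. Growth was read by SRB, and the EC50 of reversal was derived. Verapamil was the comparator.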

[5] = as §3; outline: as §4
[6] = system: NIH3T3; assay: Inhibition of human P-gp-mediated multidrug-resistance in mouse NIH3T3 MDR cells assessed as potentiation of in paclitaxel-induced cytotoxic activity at 10 uM after 72 hrs by SRB assay; conditions: human P-gp expressed in mouse cells
[7] = system: NIH3T3; assay: Inhibition of human P-gp-mediated multidrug-resistance in mouse NIH3T3 MDR cells assessed as potentiation of in vincristine-induced cytotoxic activity at 10 uM after 72 hrs by SRB assay; conditions: Mus musculus cells expressing human P-gp
[8] = system: A549; assay: Antiproliferative activity against human A549 cells after 72 hrs by SRB assay; conditions: for pIC50: Homo sapiens, A549, 72 h; outline: as §2
[9] = target: T1, ATP-dependent translocase ABCB1 (Homo sapiens, UniProt P08183); assay: Inhibition of P-gp over expressed in human multidrug-resistant KBVIN cells assessed as intracellular accumulation of doxorubicin at 10uM after 3 hrs by fluorescence microplate reader analysis relative to control
T1 sequence (P08183 whole entry): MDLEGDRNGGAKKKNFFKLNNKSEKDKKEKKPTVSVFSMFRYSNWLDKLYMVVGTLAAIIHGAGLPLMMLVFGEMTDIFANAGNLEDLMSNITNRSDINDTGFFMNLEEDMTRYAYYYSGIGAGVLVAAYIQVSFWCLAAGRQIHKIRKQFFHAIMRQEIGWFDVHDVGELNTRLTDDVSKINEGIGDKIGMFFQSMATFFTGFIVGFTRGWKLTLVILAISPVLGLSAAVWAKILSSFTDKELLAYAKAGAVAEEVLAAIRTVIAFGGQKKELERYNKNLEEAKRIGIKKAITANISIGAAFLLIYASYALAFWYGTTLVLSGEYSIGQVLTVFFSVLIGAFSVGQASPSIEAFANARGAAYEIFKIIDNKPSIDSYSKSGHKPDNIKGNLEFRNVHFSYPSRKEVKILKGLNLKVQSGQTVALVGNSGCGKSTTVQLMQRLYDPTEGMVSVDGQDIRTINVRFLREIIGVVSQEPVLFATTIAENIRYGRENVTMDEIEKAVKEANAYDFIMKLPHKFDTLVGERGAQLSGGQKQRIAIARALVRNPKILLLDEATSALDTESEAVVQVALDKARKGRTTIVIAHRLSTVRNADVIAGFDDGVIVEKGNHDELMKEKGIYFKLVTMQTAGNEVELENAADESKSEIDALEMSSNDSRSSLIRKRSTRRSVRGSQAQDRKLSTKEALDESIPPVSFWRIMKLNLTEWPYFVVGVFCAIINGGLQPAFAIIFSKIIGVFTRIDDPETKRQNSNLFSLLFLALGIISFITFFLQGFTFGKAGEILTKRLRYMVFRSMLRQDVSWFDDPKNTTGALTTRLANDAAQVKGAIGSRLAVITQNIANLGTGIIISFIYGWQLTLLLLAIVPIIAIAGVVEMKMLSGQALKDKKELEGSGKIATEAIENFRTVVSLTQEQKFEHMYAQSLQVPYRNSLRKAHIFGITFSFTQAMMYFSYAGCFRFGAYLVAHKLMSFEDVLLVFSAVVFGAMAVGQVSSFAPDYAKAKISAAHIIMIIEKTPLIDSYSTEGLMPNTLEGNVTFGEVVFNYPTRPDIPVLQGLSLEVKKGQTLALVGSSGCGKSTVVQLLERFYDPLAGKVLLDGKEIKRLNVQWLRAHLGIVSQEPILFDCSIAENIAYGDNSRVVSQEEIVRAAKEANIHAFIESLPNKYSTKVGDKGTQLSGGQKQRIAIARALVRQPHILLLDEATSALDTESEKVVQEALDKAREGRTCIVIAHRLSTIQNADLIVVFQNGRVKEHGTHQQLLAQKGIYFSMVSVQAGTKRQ
Outline: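 KBvin cells at 5 × 10^3/well were pretreated with compound for 1 h, then given doxorubicin (10 μM final) for 3 h. Cells were washed with ice-cold PBS and lysed in 1% SDS/PBS. Verapamil or CsA served as positive control.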

[10] = system: DU-145; assay: Antiproliferative activity against human DU145 cells after 72 hrs by SRB assay; conditions: for pIC50: Homo sapiens, DU-145, 72 h; outline: as §2
[11] = system: KBVIN; assay: Inhibition of P-gp-mediated multidrug-resistance in human KBVIN cells assessed as paclitaxel-induced cytotoxicity at 10 uM after 72 hrs by SRB assay; outline: as §1
[12] = target: T1, ATP-dependent translocase ABCB1; assay: Inhibition of P-gp over expressed in human multidrug-resistant KBVIN cells after 10 mins by calcein AM accumulation assay
Outline: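 KBvin cells at 5 × 10^3/well were pretreated with samples for 1 h, then given calcein-AM (1 μM final) for 10 min. Cells were washed with ice-cold PBS and lysed in 1% SDS/PBS. Calcein fluorescence read at Ex 494/Em 517 nm. Verapamil or CsA served as positive control.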

[13] = system: KBVIN; assay: Inhibition of P-gp-mediated multidrug-resistance in human KBVIN cells assessed as vincristine-induced cytotoxicity at 10 uM after 72 hrs by SRB assay; outline: as §1
[14] = system: KBVIN; assay: Inhibition of P-gp-mediated multidrug-resistance in human KBVIN cells assessed as fold decrease in vincristine IC50 for cytotoxic activity at 10 uM after 72 hrs by SRB assay relative to control; outline: as §1
[15] = system: KBVIN; assay: Inhibition of P-gp-mediated multidrug-resistance in human KBVIN cells assessed as fold decrease in doxorubicin IC50 for cytotoxic activity at 10 uM after 72 hrs by SRB assay relative to control; outline: as §1
[16] = Antiproliferative activity against human multidrug-resistant KBVIN cells after 72 hrs by SRB assay; conditions: for pIC50: Homo sapiens, KBVIN; outline: as §2
[17] = system: KBVIN; assay: Inhibition of P-gp-mediated multidrug-resistance in human KBVIN cells assessed as […] of paclitaxel-induced cell survival rate at 10 uM after 72 hrs by SRB assay

## COc1cc(COC(=O)C(C)(C)C)c(-c2c(COC(=O)C(C)(C)C)cc(OC)c3c2OCO3)c2c1OCO2
[1]
  Activity: Active
[2]
  fold change (FC): 37
[3]
  pIC50: < 4.00
[4]
  inhibition: Dose-dependent effect
[5]
  pEC50: 5.55
[6]
  inhibition: Active
[7]
  inhibition: Active
[8]
  pIC50: < 4.00
[9]
  fold change (FC): 1.2
[10]
  pIC50: < 4.00
[11]
  Activity: Active
[12]
  inhibition (INH): Dose-dependent effect
[13]
  Activity: Active
[14]
  fold change (FC): 349
[15]
  fold change (FC): 46
[16]
  pIC50: < 4.00

## COc1cc(C(=O)OCc2cc(OC)c3c(c2-c2c(COC(=O)c4cc(OC)c(OC)c(OC)c4)cc(OC)c4c2OCO4)OCO3)cc(OC)c1OC
[1]
  Activity: Active
[2]
  fold change (FC): 222
[3]
  pIC50: < 4.00
[4]
  inhibition: Dose-dependent effect
[5]
  pEC50: 5.73
[6]
  inhibition: Active
[7]
  inhibition: Active
[8]
  pIC50: < 4.00
[9]
  fold change (FC): 1.2
[10]
  pIC50: < 4.00
[11]
  Activity: Active
[12]
  inhibition (INH): Dose-dependent effect
[13]
  Activity: Active
[14]
  fold change (FC): 566
[15]
  fold change (FC): 23
[16]
  pIC50: < 4.00

## CCCCCCCCCCCC(=O)OCc1cc(OC)c2c(c1-c1c(COC(=O)CCCCCCCCCCC)cc(OC)c3c1OCO3)OCO2
[3]
  pIC50: < 4.00
[8]
  pIC50: < 4.00
[17]
  inhibition: inactive
[10]
  pIC50: < 4.00
[16]
  pIC50: < 4.00

## COc1c(Br)c(CO)c(-c2c3c(c(OC)c(Br)c2C(=O)O)OCO3)c2c1OCO2
[3]
  pIC50: < 4.00
[8]
  pIC50: < 4.00
[17]
  inhibition: inactive
[10]
  pIC50: < 4.00
[16]
  pIC50: < 4.00

## COc1cc(COC(C)=O)c(-c2c(COC(C)=O)cc(OC)c3c2OCO3)c2c1OCO2
[3]
  pIC50: < 4.00
[8]
  pIC50: < 4.00
[17]
  inhibition: inactive
[10]
  pIC50: < 4.00
[16]
  pIC50: < 4.00

## CCCC(=O)OCc1c(Br)c(OC)c2c(c1-c1c(COC(=O)CCC)c(Br)c(OC)c3c1OCO3)OCO2
[3]; human, kb
  Activity: Toxic
[8]; human, a549, 72 h
  Activity: Toxic
[17]
  inhibition: inactive
[10]; human, du-145, 72 h
  Activity: Toxic
[16]; human, kbvin
  Activity: Toxic

## COc1cc(CO)c(-c2c(CO)cc(OC)c3c2OCO3)c2c1OCO2
[3]
  pIC50: < 4.00
[8]
  pIC50: < 4.00
[17]
  inhibition: inactive
[10]
  pIC50: < 4.00
[16]
  pIC50: < 4.00

## COc1cc(COC(=O)c2ccc([N+](=O)[O-])cc2)c(-c2c(COC(=O)c3ccc([N+](=O)[O-])cc3)cc(OC)c3c2OCO3)c2c1OCO2
[3]
  pIC50: < 4.00
[8]
  pIC50: < 4.00
[17]
  inhibition: inactive
[10]
  pIC50: < 4.00
[16]
  pIC50: < 4.00

## COc1cc(COC(=O)c2ccc3c(c2)OCO3)c(-c2c(COC(=O)c3ccc4c(c3)OCO4)cc(OC)c3c2OCO3)c2c1OCO2
[3]
  pIC50: < 4.00
[8]
  pIC50: < 4.00
[17]
  inhibition: inactive
[10]
  pIC50: < 4.00
[16]
  pIC50: < 4.00

## COc1ccc(CCN(C)CCCC(C#N)(c2ccc(OC)c(OC)c2)C(C)C)cc1OC (centres undefined)
[1]
  Activity: Active
[2]
  fold change (FC): 31
[9]
  fold change (FC): 1.2
[11]
  Activity: Active
[13]
  Activity: Active
[14]
  fold change (FC): 109
[15]
  fold change (FC): 9

## COC(=O)c1c(Br)c(OC)c2c(c1-c1c3c(c(OC)c(Br)c1C(=O)OC)OCO3)OCO2
[3]
  pIC50: < 4.00
[8]
  pIC50: < 4.00
[17]
  inhibition: inactive
[10]
  pIC50: < 4.00
[16]
  pIC50: < 4.00

## COc1cc(COC(=O)CCC(=O)O)c(-c2c(COC(=O)CCC(=O)O)cc(OC)c3c2OCO3)c2c1OCO2
[3]
  pIC50: < 4.00
[8]
  pIC50: < 4.00
[17]
  inhibition: inactive
[10]
  pIC50: < 4.00
[16]
  pIC50: < 4.00
